Results from different studies.
Compare with care: the assays were run in different laboratories.
Target: Kappa-type opioid receptor (OPRK1, Homo sapiens, UniProt P41145)

Compound | assay | endpoint | result
Cc1nccc2c1c(=O)n(C)c1cc(OC[C@@H](N)CC(C)C)c(C#N)cc21 | cell-free assay | IC50 | 29 µM
Cc1ccc(C(=O)NCC2CCN(Cc3ccc(C(C)C)cc3)CC2)cc1 | cell-free assay | Ki | > 10 µM
OCCCN1CC[C@@H]2C[C@H]1c1cc(-c3ccc(C(F)(F)F)cc3)ccc12 | ligand displacement, radioligand | Ki | 7.09 µM
Clc1ccc(CSc2nnc(-c3ccccn3)n2Cc2cccs2)cc1Cl | β-arrestin recruitment, agonist, imaging | EC50 | 0.39 µM
CCOCc1nc(O)c(-c2nnc(Cc3ccc(Cl)cn3)o2)c(O)c1-c1c(OC)cccc1OC | ligand displacement, radioligand | IC50 | > 30 µM
O=C(c1ccccn1)N(Cc1cccs1)C1(C(=O)NC2CCCCC2)CCCCC1 | β-arrestin recruitment, agonist | EC50 | 0.11 µM
CNC(=O)[C@@]12C[C@@H]1[C@@H](n1cnc3c(NC)cc(C#Cc4ccc(Cl)s4)nc31)[C@H](O)[C@@H]2O | cell-free assay | Ki | > 10 µM
Cc1cc(C)nc(C(=O)NC[C@@H]2CCCN(Cc3ccc(F)c(F)c3)C2)c1 | cell-free assay | Ki | 6.46 µM
O[C@@H]1[C@H](O)[C@@H]2C[C@@H]2[C@H]1n1cnc2c(NCCc3ccccc3)nc(C#Cc3ccccc3)nc21 | cell-free assay | Ki | > 10 µM
CCCCN1CCC(COC(=O)c2ccc(N)c(OCF)c2)CC1 | cell-free assay, radioligand | Ki | > 10 µM
O[C@@H]1[C@H](O)[C@@H]2C[C@@H]2[C@H]1n1cnc2c(NCc3cccc(Cl)c3)ncnc21 | cell-free assay | Ki | > 10 µM
OC[C@@]12C[C@@H]1[C@@H](n1cnc3c(NC(C4CCCC4)C4CCCC4)nc(Cl)nc31)[C@H](O)[C@@H]2O | cell-free assay, radioligand | Ki | 0.11 µM
